According to ChEMBL document CHEMBL1139728, “Design, synthesis, and characterization of new embelin derivatives as potent inhibitors of X-linked inhibitor of apoptosis protein” (Bioorg Med Chem Lett, 2006):

How the values were obtained:
[1] = system: MDA-MB-231; assay: Growth inhibition in human MDA-MB-231 cell line; format: functional, cell-based
In short: (§1)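 Human cancer cells (MDA-MB-231 (2LMP) breast line; PC-3 prostate line) exposed to compound for 4 days across a concentration series spanning 0.01–100 μM. Growth read by WST assay; IC50 taken from the dose-response curve.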

[2] = system: PC-3; assay: Growth inhibition in human PC3 cell line; format: functional, cell-based; in short: as §1
[3] = molecular target: E3 ubiquitin-protein ligase XIAP (Homo sapiens, UniProt P98170); assay: Binding affinity to recombinant XIAP BIR3 by FP assay
In short: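 Competitive fluorescence-polarization assay on the XIAP BIR3 domain; binding expressed as Ki.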

Chain of E3 ubiquitin-protein ligase XIAP (P98170 whole entry, the tested form may be a part): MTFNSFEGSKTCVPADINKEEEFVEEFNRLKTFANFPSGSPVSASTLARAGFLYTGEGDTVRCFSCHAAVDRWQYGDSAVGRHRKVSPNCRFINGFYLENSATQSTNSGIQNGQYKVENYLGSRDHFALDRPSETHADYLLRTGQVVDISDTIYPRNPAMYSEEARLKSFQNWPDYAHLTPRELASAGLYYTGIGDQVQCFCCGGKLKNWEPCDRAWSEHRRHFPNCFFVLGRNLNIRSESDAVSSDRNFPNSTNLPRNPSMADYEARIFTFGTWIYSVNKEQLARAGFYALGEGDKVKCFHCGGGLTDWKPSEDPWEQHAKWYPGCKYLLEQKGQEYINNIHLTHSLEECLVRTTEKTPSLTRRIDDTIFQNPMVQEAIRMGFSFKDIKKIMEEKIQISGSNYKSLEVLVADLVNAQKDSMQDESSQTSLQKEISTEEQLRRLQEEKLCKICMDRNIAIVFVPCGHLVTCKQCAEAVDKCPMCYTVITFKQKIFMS

IC50 [1]	IC50 [2]	Ki [3]	SMILES
5 µM	5.5 µM	–	Cc1cccc(CCc2cccc(CCC3=C(O)C(=O)C=C(O)C3=O)c2)c1
–	–	0.71 µM	O=C1C=C(O)C(=O)C(CCc2ccccc2)=C1O
–	–	0.48 µM	CCCCc1cccc(CCC2=C(O)C(=O)C=C(O)C2=O)c1

Continued, compound first:

SMILES	IC50 [1]	IC50 [2]	Ki [3]
O=C1C=C(O)C(=O)C(CCCCc2ccccc2)=C1O	–	–	1.3 µM
CCC1=C(O)C(=O)C=C(O)C1=O	–	–	10.4 µM
CCCCCCCCCCCC1=C(O)C(=O)C=C(O)C1=O [EMBELIN]	–	–	0.4 µM
